Laboratory results reported in ChEMBL document CHEMBL4616672, “Inhibiting Matrix Metalloproteinase-2 Activation by Perturbing Protein-Protein Interactions Using a Cyclic Peptide” (J Med Chem, 2020).
Blank lines part the entries; values can stand above or below the compound they belong to. Activity calls are given as the source filed them. *1 amine or outer side, *2 acyl side, *3 side chain or, on linkers, in order; H or OH if unused. Where a SMILES comes first, the peptide text is derived from it. Bridges are numbered along the chain shown (N, C = ends). Triazole bridges read from a SMILES are 1,4-linked. [ ]: non-standard residue; d: D form. The star is where a group is joined. RhodamineB = CCN(CC)c1ccc2c(-c3ccccc3C(=O)*)c3ccc(=[N+](CC)CC)cc-3oc2c1; Lys(N3) = [N-]=[N+]=NCCCC[C@H](N)C(=O)O; X1 = O=C([C@H](Cc1c[nH]nn1)N[*:1])[*:2]; NMeGABA = CN(CCCC(=O)[*:2])[*:1]; Pra = C#CC[C@H](N)C(=O)O

Experiments:
[1] = biological target: T1, 72 kDa type IV collagenase (Homo sapiens, UniProt P08253); assay: Binding affinity to N-terminal (His6)-MBP tagged full-length human proMMP2 expressed in Escherichia coli BL21(DE3) RIL assessed as reduction in Rhod-cy(WPHPY binding incubated for 30 mins by fluorescence polarization assay
T1 sequence (P08253 whole entry): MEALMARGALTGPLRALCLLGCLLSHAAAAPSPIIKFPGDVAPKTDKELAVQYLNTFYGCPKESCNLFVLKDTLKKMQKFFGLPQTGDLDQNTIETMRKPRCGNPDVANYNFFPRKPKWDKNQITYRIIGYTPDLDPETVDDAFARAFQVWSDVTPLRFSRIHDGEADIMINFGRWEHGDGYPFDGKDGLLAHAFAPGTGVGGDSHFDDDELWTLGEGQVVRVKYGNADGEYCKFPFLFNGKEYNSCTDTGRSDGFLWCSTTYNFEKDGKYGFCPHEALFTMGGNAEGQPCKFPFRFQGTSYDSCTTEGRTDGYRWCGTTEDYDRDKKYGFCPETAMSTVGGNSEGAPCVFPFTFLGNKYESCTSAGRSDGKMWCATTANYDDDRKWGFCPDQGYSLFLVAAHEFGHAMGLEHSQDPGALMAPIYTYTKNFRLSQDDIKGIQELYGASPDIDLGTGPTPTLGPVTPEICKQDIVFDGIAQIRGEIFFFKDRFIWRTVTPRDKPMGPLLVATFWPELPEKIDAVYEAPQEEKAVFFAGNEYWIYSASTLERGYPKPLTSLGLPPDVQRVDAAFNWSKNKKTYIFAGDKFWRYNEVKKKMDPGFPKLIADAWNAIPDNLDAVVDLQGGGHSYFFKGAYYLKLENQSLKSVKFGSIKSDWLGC
How it was run: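 Competitive fluorescence polarization in PBS. Recombinant tag-free full-length proMMP2 (TEV-cleaved after nickel purification, then ion-exchange and size exclusion) and Rhod-cy(WPHPY) each held at 100 nM, with unlabeled ligand titrated. Read as FP. Triplicate individually prepared samples averaged, reported as mean ± SD. Each experiment repeated at least three times on different days.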

[2] = biological target: T1, 72 kDa type IV collagenase; assay: Binding affinity to of proMMP2 in human WM115 cells assessed as reduction in cell membrane association of proMMP at 10 nM incubated for 15 hrs by immunofluorescence based confocal microscopy
How it was run: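 WM115 cells in full medium exposed to 10 nM for 15 h, fixed in 4% paraformaldehyde without permeabilization and blocked in 5% goat serum. Stained overnight at 4 °C with anti-MMP2 (1:500), then Alexa Fluor 594 anti-rabbit (1:2000). Confocal imaging; single-cell intensity quantified over thirty cells per image. Three repeats.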

[3] = biological target: T1, 72 kDa type IV collagenase; assay: Binding affinity to hemopexin domain of proMMP2 in human WM115 cells assessed as inhibition of TIMP2-MMP2 interaction using surface immobilized recombinant TIMP incubated for 1 hr by ELISA based competitive binding assay; assay type: cell-based
How it was run: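 His-tagged recombinant TIMP2 (9 pmol/well) captured on Ni-coated wells, blocked with His6 peptide. WM115 serum-free 24 h conditioned medium, concentrated (10 kDa cutoff), mixed with compound in PBS (PBS control) and incubated 1 h at room temperature with shaking. Bound MMP2 detected with anti-MMP2 rabbit mAb, HRP secondary and chemiluminescence. Triplicates averaged, experiment repeated three times.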

[4] = biological target: T1, 72 kDa type IV collagenase; assay: Inhibition of MMP2 in human WM115 cells at 0.1 nM to 1 uM incubated for 5 mins using MMP2-specific fluorogenic substrate by fluorescence based assay; assay type: cell-based
How it was run: (§1)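 WM115 serum-free 24 h conditioned medium, concentrated and normalized by BCA. 10 μg protein in TNC buffer (50 mM Tris, 0.15 M NaCl, 10 mM CaCl2, pH 7.5) with compound in PBS, equilibrated 5 min at 37 °C. MMP2-specific fluorogenic substrate (3 μM) added, 20 min at 37 °C, read at Ex 325/Em 393 nm. For the TIMP2 condition, recombinant TIMP2 (10 μL of 1 μg/μL) added to all mixtures. Triplicates, three repeats.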

[5] = biological target: T1, 72 kDa type IV collagenase; assay: Binding affinity to catalytic domain of proMMP2 in human WM115 cells assessed as reduction in TIMP2-mediated inhibition of MMP2 enzyme activity at 0.1 nM to 1 uM incubated for 5 mins using MMP2-specific fluorogenic substrate by fluorescence based assay; assay type: cell-based; how it was run: as §1
[6] = biological target: T1, 72 kDa type IV collagenase; assay: Inhibition of proMMP2 activation in human WM115 cells assessed as reduction in MMP2 activity at 0.1 nM to 1 uM incubated for 24 hrs by gelatin zymography; assay type: cell-based
How it was run: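 WM115 cells (600k per well) seeded 8 h in full medium, then 24 h at 37 °C in serum-free medium with compound. Medium concentrated and normalized to 10 μg/mL protein. Run on 7.5% gelatin gel, washed in Triton X-100 buffer, incubated 20 h at 37 °C in CaCl2/ZnCl2 buffer, then Coomassie stained. Three independent experiments.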

[7] = biological target: T1, 72 kDa type IV collagenase; assay: Inhibition of proMMP2 activation in human WM115 cells assessed as reduction in MMP2 protein expression incubated for 24 hrs by Western blot analysis; assay type: cell-based
How it was run: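 WM115 cells treated 24 h in serum-free medium with compound (PBS control). Conditioned medium immunoblotted for MMP2 with HRP secondary and chemiluminescent detection. Three independent blots, each with medium from a fresh cell batch.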

[8] = biological target: T1, 72 kDa type IV collagenase; assay: Inhibition of proMMP2 activation in human WM115 cells assessed as reduction in MMP2 activity at 0.1 nM to 1 uM incubated for 24 hrs using enzyme-specific fluorogenic substrate by fluorescence based assay; assay type: cell-based
How it was run: (§2)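 WM115 cells grown to 80% confluency, then cultured 24 h in serum-free medium containing compound (no-compound control). Medium concentrated and BCA-normalized. 10 μg protein in TNC buffer (pH 7.5) with MMP2- or MMP9-specific fluorogenic substrate (3 μM), incubated 20 min at 37 °C, fluorescence read at Ex 325/Em 393 nm. Triplicates, three repeats.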

[9] = biological target: Matrix metalloproteinase-9 (Homo sapiens) (UniProt P14780); assay: Inhibition of proMMP9 activation in human WM115 cells assessed as reduction in MMP9 activity at 0.1 nM to 1 uM incubated for 24 hrs using enzyme-specific fluorogenic substrate by fluorescence based assay; assay type: cell-based; how it was run: as §2
Sequence of Matrix metalloproteinase-9 (Homo sapiens) (P14780 whole entry): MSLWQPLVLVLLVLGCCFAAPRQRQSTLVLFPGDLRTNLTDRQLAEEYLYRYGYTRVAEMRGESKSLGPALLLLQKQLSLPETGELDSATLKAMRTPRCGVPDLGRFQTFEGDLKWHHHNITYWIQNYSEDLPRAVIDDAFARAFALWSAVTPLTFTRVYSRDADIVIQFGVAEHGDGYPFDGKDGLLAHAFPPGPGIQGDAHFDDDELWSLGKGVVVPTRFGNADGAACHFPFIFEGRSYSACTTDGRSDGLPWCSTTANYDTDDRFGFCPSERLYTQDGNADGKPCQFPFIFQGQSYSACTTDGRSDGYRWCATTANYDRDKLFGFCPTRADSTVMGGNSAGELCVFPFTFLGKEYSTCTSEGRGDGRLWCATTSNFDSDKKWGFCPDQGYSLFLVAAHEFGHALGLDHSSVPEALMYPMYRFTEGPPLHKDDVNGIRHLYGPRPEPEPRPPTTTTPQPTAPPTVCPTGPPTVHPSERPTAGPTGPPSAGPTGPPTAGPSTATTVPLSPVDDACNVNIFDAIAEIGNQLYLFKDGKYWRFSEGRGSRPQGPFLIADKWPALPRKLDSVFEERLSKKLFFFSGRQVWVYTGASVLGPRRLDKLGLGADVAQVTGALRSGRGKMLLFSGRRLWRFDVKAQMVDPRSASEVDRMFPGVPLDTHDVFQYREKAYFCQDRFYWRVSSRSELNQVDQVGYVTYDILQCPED

[10] = test system: Matrix metalloproteinase-2 (Homo sapiens); assay: Inhibition of proMMP2 activation in human WM115 cells assessed as decrease in cell invasion at 1 nM to 1 uM incubated for 24 hrs by transwell cell invasion assay
[11] = test system: Matrix metalloproteinase-2 (Homo sapiens); assay: Inhibition of proMMP2 activation in human WM115 cells assessed as decrease in cell numbers in wound region at 1 nM to 1 uM incubated for 24 hrs by wound-healing scratch assay
[12] = biological target: T1, 72 kDa type IV collagenase; assay: Binding affinity to […] expressed in Escherichia coli BL21(DE3) RIL incubated for 30 mins by fluorescence polarization assay

Compound: C[C@@H]1NC(=O)[C@@H](N)Cc2cn(nn2)CCCC[C@@H](C(N)=O)NC(=O)[C@H](Cc2ccc(O)cc2)NC(=O)[C@@H]2CCCN2C(=O)[C@H](Cc2c[nH]cn2)NC(=O)[C@@H]2CCCN2C1=O (H-[Pra]APHPY[Lys(N3)]-NH2; triazole 1-7)
Activity [1]: Active

Compound: NCCCC[C@H](NC(=O)[C@H](Cc1ccc(O)cc1)NC(=O)[C@@H]1CCCN1C(=O)[C@H](Cc1c[nH]cn1)NC(=O)[C@@H]1CCCN1C(=O)[C@H](Cc1c[nH]c2ccccc12)NC(=O)[C@@H](N)Cc1c[nH]nn1)C(N)=O (H-[X1]WPHPYK-NH2)
inhibition [8]: inactive

Compound: C[C@@H]1NC(=O)[C@@H]2CCCN2C(=O)[C@H](Cc2c[nH]cn2)NC(=O)[C@@H]2CCCN2C(=O)[C@H](Cc2c[nH]c3ccccc23)NC(=O)[C@@H](N)Cc2cn(nn2)CCCC[C@@H](C(N)=O)NC1=O (H-[Pra]WPHPA[Lys(N3)]-NH2; triazole 1-7)
Activity [1]: Active

Compound: CCN(CC)c1ccc2c(-c3ccccc3C(=O)N(C)CCCC(=O)N[C@H]3Cc4cn(nn4)CCCC[C@@H](C(N)=O)NC(=O)[C@H](Cc4ccc(O)cc4)NC(=O)[C@@H]4CCCN4C(=O)[C@H](Cc4c[nH]cn4)NC(=O)[C@@H]4CCCN4C(=O)[C@H](Cc4c[nH]c5ccccc45)NC3=O)c3ccc(=[N+](CC)CC)cc-3oc2c1 (RhodamineB-[NMeGABA][Pra]WPHPY[Lys(N3)]-NH2; triazole 2-8)
Kd [12]: 280 nM | Activity [1]: Active

The next lines start with the values.

Activity [1]: Active
Compound: C[C@@H]1NC(=O)[C@@H]2CCCN2C(=O)[C@H](Cc2c[nH]c3ccccc23)NC(=O)[C@@H](N)Cc2cn(nn2)CCCC[C@@H](C(N)=O)NC(=O)[C@H](Cc2ccc(O)cc2)NC(=O)[C@@H]2CCCN2C1=O (H-[Pra]WPAPY[Lys(N3)]-NH2; triazole 1-7)

Activity [2]: Active | Activity [3]: Active | inhibition [4]: inactive | Activity [5]: inactive | inhibition [6]: Dose-dependent effect | inhibition [7]: Dose-dependent effect | inhibition [8]: Active | inhibition [9]: inactive | inhibition [10]: Active | inhibition [11]: Active
Compound: NC(=O)[C@@H]1CCCCn2cc(nn2)C[C@H](N)C(=O)N[C@@H](Cc2c[nH]c3ccccc23)C(=O)N2CCC[C@H]2C(=O)N[C@@H](Cc2c[nH]cn2)C(=O)N2CCC[C@H]2C(=O)N[C@@H](Cc2ccc(O)cc2)C(=O)N1 (H-[Pra]WPHPY[Lys(N3)]-NH2; triazole 1-7)

Activity [1]: Active
Compound: C[C@@H]1NC(=O)[C@H](Cc2c[nH]c3ccccc23)NC(=O)[C@@H](N)Cc2cn(nn2)CCCC[C@@H](C(N)=O)NC(=O)[C@H](Cc2ccc(O)cc2)NC(=O)[C@@H]2CCCN2C(=O)[C@H](Cc2c[nH]cn2)NC1=O (H-[Pra]WAHPY[Lys(N3)]-NH2; triazole 1-7)

Activity [1]: Active
Compound: C[C@@H]1NC(=O)[C@H](Cc2c[nH]cn2)NC(=O)[C@@H]2CCCN2C(=O)[C@H](Cc2c[nH]c3ccccc23)NC(=O)[C@@H](N)Cc2cn(nn2)CCCC[C@@H](C(N)=O)NC(=O)[C@H](Cc2ccc(O)cc2)NC1=O (H-[Pra]WPHAY[Lys(N3)]-NH2; triazole 1-7)
